pIC50: −log10 of the molar value.
Organism: Cavia porcellus
Test: Concentration to produce 50%inhibition of the electrically evoked twitch in guinea pig
Type: functional
Summary of the method: (§1)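 Electrically evoked twitch of guinea pig tissue. IC50, the concentration giving 50% inhibition of the twitch, was calculated by linear regression. Potency was expressed relative to normorphine assayed on the same tissues.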

SMILES | pIC50
Oc1ccc2c3c1O[C@H]1[C@@H](O)C=C[C@H]4[C@@H](C2)NCC[C@@]341 [NORMORPHINE] | 7.50

Organism: Cavia porcellus
Test: Relative potency to that of normorphine in the electrically stimulated Guinea pig ileum test
Type: functional
Summary of the method: as §1

SMILES | Relative potency
CN1CCC2(CC1)c1ccccc1Oc1c(CO)cccc12 | 0.004
CN1CCC2(CC1)c1cccc(O)c1Oc1cccc(Cl)c12 | 0.031
c1ccc(NCCN2CCC3(CC2)c2ccccc2Oc2ccccc23)cc1 | 3.5
COc1cccc2c1C1(CCN(C)CC1)c1cccc(O)c1O2 | 0.094
CN1CCC2(CC1)c1ccccc1Oc1c(S)cccc12 | 0.001
CN1CCC2(CC1)c1ccccc1Oc1c(N)cccc12 | 0.055
CC(=O)Nc1cccc2c1Oc1ccccc1C21CCN(C)CC1 | 0.008
Cc1cccc2c1C1(CCN(C)CC1)c1cccc(O)c1O2 | 0.237
CC(=O)Oc1cccc2c1Oc1ccccc1C21CCN(C)CC1 | 1
CN1CCC2(CC1)c1ccccc1Oc1c(O)cccc12 | 0.175
CN1CCC2(CC1)c1cccc(O)c1Oc1cccc(F)c12 | 0.16
CCC(=O)C(CC(C)N(C)C)(c1ccccc1)c1ccccc1 (stereo not drawn) [METHADONE] | 0.91
